Measurements taken from ChEMBL document CHEMBL1141332, “Cytotoxic metabolites from an Indonesian sponge Lendenfeldia sp” (J Nat Prod, 2007).

Tests used:
[1] = molecular target: T1, Hypoxia inducible factors; HIF-1-alpha, HIF-2-alpha (Homo sapiens, UniProt Q16665+Q99814); assay: Inhibition of HIF1 activity in human T47D cells by cell based reporter assay
In short: (§1)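 T47D cells grown in DMEM/F12 with glutamine, 10% FCS and penicillin/streptomycin at 37 °C under 5% CO2, then transiently transfected with the pHRE-TK-Luc reporter. Compounds from DMSO stocks were tested at half-log concentrations for 16 h, with luciferase read-out. IC50 was taken from curve fits of triplicate experiments.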

[2] = molecular target: T1, Hypoxia inducible factors; HIF-1-alpha, HIF-2-alpha; assay: Inhibition of 1, 10-phenanthroline-induced HIF1 activity in human T47D cells by cell based reporter assay; in short: as §1
T47D [3] = assay: Inhibition of human T47D cells assessed as cell viability under hypoxic condition after 48 hrs; type: functional, cell-based
In short: (§2)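 Neutral Red proliferation/viability assay on T47D or MDA-MB-231 cells kept in DMEM/F12 with 10% FCS at 37 °C under 5% CO2, with 48 h compound exposure. Read-out was OD540, and % inhibition = 1 − OD540(treated)/OD540(control). IC50 was derived from the concentration–response data.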

T47D [4] = assay: Cell viability of human T47D cells under hypoxic condition after 16 hrs; type: functional, cell-based
T47D [5] = assay: Inhibition of human T47D cells assessed as cell viability under normoxic condition after 48 hrs; type: functional, cell-based; in short: as §2
MDA-MB-231 [6] = assay: Inhibition of human MDA-MB-231 cells assessed as cell viability under hypoxic condition after 48 hrs; type: functional, cell-based; details: MDA-MB-231, 48 h; in short: as §2
MDA-MB-231 [7] = assay: Inhibition of human MDA-MB-231 cells assessed as cell viability under normoxic condition after 48 hrs; type: functional, cell-based; details: MDA-MB-231, 48 h; in short: as §2

IC50 [1]: 4.3 µM | IC50 [2]: 5.1 µM | IC50 (T47D [3]): 8.3 µM | IC50 (T47D [4]): 19 µM | IC50 (T47D [5]): 8.7 µM | IC50 (MDA-MB-231 [6]): 7 µM | IC50 (MDA-MB-231 [7]): 6 µM
Structure (SMILES): COc1ccc2c(O)c(O)ccc2c1-c1c(OC)ccc2c(O)c(O)ccc12
